Results reported in the M2OR odorant receptor database.

Tests used:
Conditions in all cases: stereoisomer not certain
UniProt Q7TR79 = target: T1, UniProt Q7TR79
T1 sequence (whole entry): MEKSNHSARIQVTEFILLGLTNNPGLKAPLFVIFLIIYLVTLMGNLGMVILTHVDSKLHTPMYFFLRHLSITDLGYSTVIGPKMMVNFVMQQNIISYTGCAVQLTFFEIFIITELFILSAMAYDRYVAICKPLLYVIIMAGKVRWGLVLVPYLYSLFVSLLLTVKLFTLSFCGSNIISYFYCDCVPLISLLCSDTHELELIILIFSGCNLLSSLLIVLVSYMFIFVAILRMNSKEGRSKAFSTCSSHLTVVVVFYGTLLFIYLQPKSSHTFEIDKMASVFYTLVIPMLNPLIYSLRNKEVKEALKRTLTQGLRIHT
How it was run: (§1)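 Transient luciferase assays in mammalian cell lines were common, though methods varied by source. The values come from published papers and their supplementary material, with extra details from the original authors when needed. Responsive refers to a measured signal the original authors judged statistically different from baseline, and non-responsive (inactive) to the remainder.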

UniProt Q7TRX0 = target: T2, UniProt Q7TRX0
T2 sequence (whole entry): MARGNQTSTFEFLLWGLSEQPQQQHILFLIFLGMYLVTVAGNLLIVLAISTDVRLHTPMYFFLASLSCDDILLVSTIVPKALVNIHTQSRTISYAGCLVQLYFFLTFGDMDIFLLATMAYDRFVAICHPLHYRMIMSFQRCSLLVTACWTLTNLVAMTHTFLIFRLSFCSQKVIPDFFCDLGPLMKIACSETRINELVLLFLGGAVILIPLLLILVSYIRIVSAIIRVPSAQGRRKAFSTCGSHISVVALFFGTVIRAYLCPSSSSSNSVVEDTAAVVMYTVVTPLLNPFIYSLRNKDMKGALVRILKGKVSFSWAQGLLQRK
How it was run: as §1

UniProt Q7TR71 = target: T3, UniProt Q7TR71
T3 sequence (whole entry): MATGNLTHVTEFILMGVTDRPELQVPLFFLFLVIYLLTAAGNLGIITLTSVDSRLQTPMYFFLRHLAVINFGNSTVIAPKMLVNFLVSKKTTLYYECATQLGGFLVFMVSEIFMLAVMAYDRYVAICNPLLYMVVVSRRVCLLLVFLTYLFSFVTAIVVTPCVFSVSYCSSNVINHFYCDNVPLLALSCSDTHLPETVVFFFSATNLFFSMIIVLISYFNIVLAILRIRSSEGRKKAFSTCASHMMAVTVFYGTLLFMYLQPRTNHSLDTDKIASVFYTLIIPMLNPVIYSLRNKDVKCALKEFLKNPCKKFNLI
How it was run: as §1

UniProt Q7TRA3 = target: T4, UniProt Q7TRA3
T4 sequence (whole entry): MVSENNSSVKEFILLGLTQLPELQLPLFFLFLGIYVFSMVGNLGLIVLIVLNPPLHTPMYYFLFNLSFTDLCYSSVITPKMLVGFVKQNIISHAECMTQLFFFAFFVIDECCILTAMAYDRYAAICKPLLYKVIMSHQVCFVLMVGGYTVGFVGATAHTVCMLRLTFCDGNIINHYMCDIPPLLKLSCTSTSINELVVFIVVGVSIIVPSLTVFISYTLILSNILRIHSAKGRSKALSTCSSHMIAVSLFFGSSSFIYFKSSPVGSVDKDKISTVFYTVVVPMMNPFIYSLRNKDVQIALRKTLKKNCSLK
How it was run: as §1

UniProt Q7TRE4 = target: T5, UniProt Q7TRE4
T5 sequence (whole entry): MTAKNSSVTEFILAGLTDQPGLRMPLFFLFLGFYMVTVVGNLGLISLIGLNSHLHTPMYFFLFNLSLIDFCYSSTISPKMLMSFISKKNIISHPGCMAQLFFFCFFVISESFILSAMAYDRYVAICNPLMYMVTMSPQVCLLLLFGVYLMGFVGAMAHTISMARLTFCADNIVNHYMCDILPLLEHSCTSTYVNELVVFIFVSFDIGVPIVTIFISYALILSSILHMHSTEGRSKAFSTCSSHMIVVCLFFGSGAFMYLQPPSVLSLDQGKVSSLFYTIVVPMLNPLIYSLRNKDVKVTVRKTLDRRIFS
How it was run: as §1

UniProt Q7TRW1 = target: T6, UniProt Q7TRW1
T6 sequence (whole entry): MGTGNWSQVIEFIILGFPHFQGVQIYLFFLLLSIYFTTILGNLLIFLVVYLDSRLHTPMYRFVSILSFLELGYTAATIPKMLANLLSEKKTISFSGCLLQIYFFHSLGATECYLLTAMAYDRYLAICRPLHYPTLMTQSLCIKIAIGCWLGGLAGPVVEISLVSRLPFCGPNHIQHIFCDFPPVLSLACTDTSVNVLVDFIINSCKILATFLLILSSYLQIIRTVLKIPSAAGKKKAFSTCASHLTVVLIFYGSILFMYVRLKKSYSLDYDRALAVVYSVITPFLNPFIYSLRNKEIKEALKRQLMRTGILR
How it was run: as §1

UniProt Q8VEU7 = target: T7, UniProt Q8VEU7
T7 sequence (whole entry): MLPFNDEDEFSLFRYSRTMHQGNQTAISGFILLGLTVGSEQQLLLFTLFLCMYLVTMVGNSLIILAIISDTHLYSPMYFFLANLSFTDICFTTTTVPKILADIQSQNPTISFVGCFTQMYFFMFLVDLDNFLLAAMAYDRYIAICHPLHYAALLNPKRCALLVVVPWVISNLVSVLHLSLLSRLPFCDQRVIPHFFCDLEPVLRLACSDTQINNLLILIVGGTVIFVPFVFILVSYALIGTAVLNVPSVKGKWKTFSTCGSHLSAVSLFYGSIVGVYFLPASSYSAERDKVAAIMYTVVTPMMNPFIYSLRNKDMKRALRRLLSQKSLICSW
How it was run: as §1

UniProt Q8VF05 = target: T8, UniProt Q8VF05
T8 sequence (whole entry): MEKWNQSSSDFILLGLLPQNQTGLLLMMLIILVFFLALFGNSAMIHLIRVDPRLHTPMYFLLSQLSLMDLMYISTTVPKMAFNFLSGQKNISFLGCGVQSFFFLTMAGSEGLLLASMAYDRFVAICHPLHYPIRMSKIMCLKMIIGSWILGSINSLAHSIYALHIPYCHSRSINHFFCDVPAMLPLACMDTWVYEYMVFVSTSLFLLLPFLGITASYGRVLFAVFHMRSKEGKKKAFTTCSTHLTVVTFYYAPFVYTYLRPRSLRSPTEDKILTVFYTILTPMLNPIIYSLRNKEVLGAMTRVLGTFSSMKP
How it was run: as §1

UniProt Q7TRM0 = target: T9, UniProt Q7TRM0
T9 sequence (whole entry): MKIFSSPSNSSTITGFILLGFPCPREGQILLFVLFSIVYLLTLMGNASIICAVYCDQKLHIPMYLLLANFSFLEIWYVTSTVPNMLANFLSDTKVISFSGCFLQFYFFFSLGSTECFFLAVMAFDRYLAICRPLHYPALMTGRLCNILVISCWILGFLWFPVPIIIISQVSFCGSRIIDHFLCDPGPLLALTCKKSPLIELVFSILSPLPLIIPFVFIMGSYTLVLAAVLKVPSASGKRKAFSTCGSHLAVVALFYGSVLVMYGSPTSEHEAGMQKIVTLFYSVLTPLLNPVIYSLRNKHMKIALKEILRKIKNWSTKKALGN
How it was run: as §1

UniProt Q7TRN9 = target: T10, UniProt Q7TRN9
T10 sequence (whole entry): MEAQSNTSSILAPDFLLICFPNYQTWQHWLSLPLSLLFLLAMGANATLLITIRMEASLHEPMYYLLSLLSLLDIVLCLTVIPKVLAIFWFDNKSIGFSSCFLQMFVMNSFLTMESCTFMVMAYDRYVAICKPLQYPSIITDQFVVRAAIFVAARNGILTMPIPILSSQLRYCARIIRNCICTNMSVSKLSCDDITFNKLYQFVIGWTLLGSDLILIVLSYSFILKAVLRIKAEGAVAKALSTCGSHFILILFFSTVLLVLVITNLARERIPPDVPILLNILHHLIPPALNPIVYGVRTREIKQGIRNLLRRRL
How it was run: as §1

UniProt Q7TRR8 = target: T11, UniProt Q7TRR8
T11 sequence (whole entry): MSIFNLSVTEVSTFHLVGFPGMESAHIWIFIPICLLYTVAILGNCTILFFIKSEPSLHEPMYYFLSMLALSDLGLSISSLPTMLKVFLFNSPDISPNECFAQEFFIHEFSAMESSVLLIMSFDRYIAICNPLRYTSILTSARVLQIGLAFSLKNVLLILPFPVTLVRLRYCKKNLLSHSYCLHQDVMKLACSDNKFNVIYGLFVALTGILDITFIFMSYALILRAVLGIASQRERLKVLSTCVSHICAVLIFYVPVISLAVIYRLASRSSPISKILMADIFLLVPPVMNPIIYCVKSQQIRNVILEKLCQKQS
How it was run: as §1

Measured: odorant receptor agonist call

CCCC=O
inactive: UniProt Q7TR79 | UniProt Q7TRX0

CCCCOC(=O)C(C)OC(=O)CCC (stereo unspecified)
inactive: UniProt Q7TR71 | UniProt Q7TRA3 | UniProt Q7TRE4 | UniProt Q7TRW1 | UniProt Q8VEU7 | UniProt Q8VF05

CSSSC
inactive: UniProt Q7TR79 | UniProt Q7TRX0

CCC(C)O (stereo unspecified)
inactive: UniProt Q7TR79 | UniProt Q7TRX0

CCSCC
inactive: UniProt Q7TR79 | UniProt Q7TRX0

CCOC(=O)C(C)C
active: UniProt Q8VF05
not listed: UniProt Q7TRM0 | UniProt Q7TRN9 | UniProt Q7TRR8
inactive: all other assays above

CCCC(C)=O
inactive: UniProt Q7TR71 | UniProt Q7TRA3 | UniProt Q7TRE4 | UniProt Q7TRW1 | UniProt Q8VEU7
active: UniProt Q8VF05

CC(C)=C1CCC(C)CC1=O (stereo unspecified)
inactive: UniProt Q7TR79 | UniProt Q7TRX0

CCCCCCC(=O)[O-].[H+]
active: UniProt Q7TRN9
not listed: UniProt Q7TR79 | UniProt Q7TRX0
inactive: all other assays above

CCCCCO
not listed: UniProt Q7TR79 | UniProt Q7TRX0 | UniProt Q7TRM0
inactive: all other assays above

O=C(O)CCCCCBr
inactive: UniProt Q7TR79 | UniProt Q7TRM0 | UniProt Q7TRN9 | UniProt Q7TRR8 | UniProt Q7TRX0

COc1nccnc1C(C)C
inactive: UniProt Q7TR79 | UniProt Q7TRX0

CSSCc1ccco1
inactive: UniProt Q7TR79 | UniProt Q7TRX0
